For data set [1], the target named is T1, Broad substrate specificity ATP-binding cassette transporter ABCG2 (Homo sapiens, UniProt Q9UNQ0).
T1 sequence (Q9UNQ0 whole entry): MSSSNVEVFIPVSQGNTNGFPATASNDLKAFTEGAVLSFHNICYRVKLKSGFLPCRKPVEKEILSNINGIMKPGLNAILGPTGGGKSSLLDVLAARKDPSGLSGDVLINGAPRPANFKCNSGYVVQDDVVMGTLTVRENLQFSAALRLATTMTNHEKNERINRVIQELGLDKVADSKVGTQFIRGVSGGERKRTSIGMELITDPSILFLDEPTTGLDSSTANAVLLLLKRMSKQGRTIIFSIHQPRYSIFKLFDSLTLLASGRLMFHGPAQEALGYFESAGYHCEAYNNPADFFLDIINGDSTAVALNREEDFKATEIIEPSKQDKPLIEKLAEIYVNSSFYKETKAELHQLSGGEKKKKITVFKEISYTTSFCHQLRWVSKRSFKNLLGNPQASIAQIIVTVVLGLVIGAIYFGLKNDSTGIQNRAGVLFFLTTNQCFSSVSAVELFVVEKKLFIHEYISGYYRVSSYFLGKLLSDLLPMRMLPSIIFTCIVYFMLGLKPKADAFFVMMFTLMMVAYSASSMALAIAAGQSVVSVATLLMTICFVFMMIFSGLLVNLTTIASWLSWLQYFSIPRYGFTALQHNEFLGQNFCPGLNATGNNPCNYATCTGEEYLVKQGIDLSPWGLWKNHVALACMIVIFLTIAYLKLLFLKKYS
Kind of data set: Inhibition of ABCG2 expressed in HEK293 cells assessed as mitoxantrone-mediated efflux by flow cytometry. In kind it is cell-based. In short, it runs like this:
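HEK-293 cells transfected with human wild-type (R482) ABCG2, or empty-vector control cells, loaded with 5 µmol/L mitoxantrone for 30 min at 37 °C with or without a range of inhibitor concentrations (DMSO, 0.5% final). Cells washed in PBS, then kept 1 h in substrate-free medium with the same inhibitor level. Intracellular fluorescence read by flow cytometry. 100% = control minus ABCG2-cell mean fluorescence without inhibitor. IC50 derived.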

In data set [2] the target is T1, Broad substrate specificity ATP-binding cassette transporter ABCG2. Kind of data set: Inhibition of ABCG2 expressed in HEK293 cells assessed as mitoxantrone-mediated efflux by flow cytometry relative to GF120918. The format is cell-based. Further details: concentration or dose not given beside the values. A general note: In flow cytometry, cells or beads pass a laser one at a time.

Molecules are shown by their SMILES. Where only a bound is given, the exact number is not on record here.

For `COc1ccc2[nH]c3ccccc3c(=O)c2c1OC`, the IC50 in data set [1] was above 20 µM. For the molecule `COc1ccc(CCNC(=O)c2cccc3c(=O)c4ccccc4[nH]c23)cc1`, the Inhibition in data set [2] amounted to 71.3%. In addition, the IC50 in data set [1] came to 0.35 µM. `O=c1c2ccccc2[nH]c2cccc(O)c12`: in data set [1], the IC50 was above 20 µM.

As to `COc1ccc2[nH]c3ccccc3c(=O)c2c1`, the Inhibition in data set [2] was determined as 66%. Besides, in data set [1], the IC50 was determined as 4.8 µM.

Turning to `O=c1c2ccccc2[nH]c2ccc(O)cc12`, the IC50 in data set [1] was above 20 µM. Regarding `O=c1c2ccccc2[nH]c2cc(C(F)(F)F)cc(O)c12`, in data set [1], the IC50 was above 20 µM. As for `COc1cccc2[nH]c3ccccc3c(=O)c12`, the Inhibition in data set [2] is on record as 74%. Moreover, in data set [1], the IC50 came to 6.3 µM. As for `COc1cc(C(F)(F)F)cc2[nH]c3ccccc3c(=O)c12`, the Inhibition in data set [2] is 81%. Further, in data set [1], the half-inhibitory concentration (IC50) came out at 0.77 µM. For `COc1ccc(CCNC(=O)c2cccc3c(=O)c4ccc(OC)cc4[nH]c23)cc1`, the Inhibition in data set [2] was 112.3%. Besides, the IC50 in data set [1] was determined as 0.56 µM. For `COc1cc(OC)c2c(=O)c3ccccc3[nH]c2c1` the same measures were 65% and 7.9 µM.

For the molecule `COc1cc(O)c2c(=O)c3ccccc3[nH]c2c1`, in data set [1], the IC50 was above 20 µM. `COc1ccc(CCNC(=O)c2cccc3c(=O)c4ccccc4[nH]c23)cc1OC`: the Inhibition in data set [2] was found to be 90.2%. Besides, the IC50 in data set [1] was 0.45 µM. For `COc1ccc2c(=O)c3cccc(C(=O)NCCc4ccc(OC)c(OC)c4)c3[nH]c2c1` the same measures were 94.9% and 1.38 µM. Turning to `COc1cc2c(cc1OC)CN(CCc1ccc(NC(=O)c3cccc4c(=O)c5cccc(OC)c5[nH]c34)cc1)CC2`, in data set [2], the Inhibition was 100%.

As usually defined, the IC50 is the midpoint of a concentration-inhibition curve. The Inhibition is the relative decrease from the control value, in per cent.

For the origin of these results see ChEMBL document CHEMBL1147844, “Acridone derivatives: design, synthesis, and inhibition of breast cancer resistance protein ABCG2” (Bioorg Med Chem, 2007).
